Results from ChEMBL document CHEMBL4376814, “Novel cyclin-dependent kinase 9 (CDK9) inhibitor with suppression of cancer stemness activity against non-small-cell lung cancer” (Eur J Med Chem, 2019).
Calls of active or inactive are those of the source. The calls are words filed in the database; no cut-off is given here.

Experiments:
[1] = biological target: Bone morphogenetic protein receptor type-2 (Homo sapiens) (UniProt Q13873); assay: Inhibition of recombinant human BMPR2 (172 to 734 residues) at 1 uM using myelin basic protein as substrate measured after 120 mins in presence of [gamma33P]ATP by scintillation counting method relative to control
[2] = biological target: Mitogen-activated protein kinase kinase kinase kinase 1 (Homo sapiens) (UniProt Q92918); assay: Inhibition of recombinant human HPK1 (1 to 346 residues) at 1 uM using myelin basic protein as substrate measured after 40 mins in presence of [gamma33P]ATP by scintillation counting method relative to control
[3] = biological target: Ephrin type-A receptor 4 (Homo sapiens) (UniProt P54764); assay: Inhibition of recombinant human EphA4 (601 to 892 residues) at 1 uM using poly(Glu, Tyr) 4:1 as substrate measured after 40 mins in presence of [gamma33P]ATP by scintillation counting method relative to control
Method in brief: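 Single-point inhibition at 1 µM was measured in the Eurofins KinaseProfiler panel. Values are the mean of two independent experiments.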

NCI-H1299 [4] = assay: Induction of apoptosis in human H1299 cells assessed as increase in cleaved caspase 3 expression at 0.25 to 1 uM after 24 hrs by Western blot analysis; format: functional, cell-based
Method in brief: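 A549 or H1299 cells exposed to the indicated concentrations for 24 h. Protein extracts then immunoblotted for apoptosis-pathway proteins (Bcl2, Bim, cleaved caspase 3).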

[5] = biological target: Dual specificity protein kinase CLK3 (Homo sapiens) (UniProt P49761); assay: Inhibition of full length recombinant human CLK3 at 1 uM using ERMRPRKRQGSVRRRV as substrate measured after 40 mins in presence of [gamma33P]ATP by scintillation counting method relative to control
[6] = biological target: CDK9/cyclin T1 (Homo sapiens) (UniProt O60563+P50750); details: 1 uM
[7] = tested on: Tyrosine-protein kinase ABL1 (Homo sapiens), P00519 [Q252H]; assay: Inhibition of recombinant human ABL Q252H mutant (27 to end residues) at 1 uM using EAIYAAPFAKKK as substrate measured after 40 mins in presence of [gamma33P]ATP by scintillation counting method relative to control
[8] = biological target: Mitogen-activated protein kinase 1 (Homo sapiens) (UniProt P28482); assay: Inhibition of recombinant full-length human MAPK2 at 1 uM using MBP as substrate measured after 40 mins in presence of [gamma33P]ATP by scintillation counting method relative to control
[9] = biological target: Serine/threonine-protein kinase PAK 1 (Homo sapiens) (UniProt Q13153); assay: Inhibition of recombinant human PAK1 (150 to end residues) at 1 uM using RRRLSFAEPG as substrate measured after 40 mins in presence of [gamma33P]ATP by scintillation counting method relative to control
[10] = biological target: Serine/threonine-protein kinase Sgk3 (Homo sapiens) (UniProt Q96BR1); assay: Inhibition of human SGK3 (119 to end residues) at 1 uM using GRPRTSSFAEGKK as substrate measured after 40 mins in presence of [gamma33P]ATP by scintillation counting method relative to control
Method in brief: (§1)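 Percent inhibition of kinase activity at a single compound concentration, measured by the outsourced Eurofins KinaseProfiler panel. Values are the mean of two independent experiments.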

[11] = biological target: CDK6/cyclin D3 (Homo sapiens) (UniProt P30281+Q00534); assay: Inhibition of recombinant full-length human CDK6/cyclinD3 at 1 uM using histone H1 as substrate measured after 40 mins in presence of [gamma33P]ATP by scintillation counting method relative to control; format: protein-complex assay; method in brief: as §1
Homo sapiens [12] = species: Homo sapiens; assay: Inhibition of recombinant human PRAK R291E mutant at 1 uM using KKLRRTLSVA as substrate measured after 40 mins in presence of [gamma33P]ATP by scintillation counting method relative to control
Homo sapiens [13] = species: Homo sapiens; assay: Inhibition of recombinant full-length human AURKA I31F mutant at 1 uM using LRRASLG as substrate measured after 40 mins in presence of [gamma33P]ATP by scintillation counting method relative to control
NCI-H1299 [14] = assay: Antitumour activity against human H1299 cells xenografted in Balb/c mouse assessed as inhibition of tumour growth at 40 mg/kg, po administered for 21 days by digital caliper method relative to control; format: functional; details: 504 h, read-out: TGI
Method in brief: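 Female nude mice, 6-8 weeks old, injected subcutaneously with 1×10^6 H1299 cells (100 µL of a 1×10^7/mL suspension in serum-free medium). At 100-120 mm3, randomized into groups of 5. Dosed orally each day for 21 days with drug dissolved in DMSO, or with vehicle. Caliper measurements and body weight taken every other day. Volume = short²×long×0.5. Growth inhibition based on change in volume relative to vehicle. Tumours weighed at the end.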

[15] = Half life in CD-1 mouse liver microsomes at 2 uM in presence of NADPH measured up to 1 hr by HPLC analysis; format: ADME, Microsome
Method in brief: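 Drug at 2 µM incubated at 37 °C with male liver microsomes at 1 mg/mL, in 0.1 M phosphate buffer pH 7.4 with MgCl2. After 5 min preincubation, reaction started with NADPH. Samples (n=3) taken at 0, 10, 20, 30, 45 and 60 min, quenched with ice-cold acetonitrile, spun, and analysed by HPLC. t1/2 derived from the fitted rate constant k.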

Homo sapiens [16] = species: Homo sapiens; assay: Inhibition of recombinant full-length human ATRIP/ATR M211T mutant at 1 uM using GST-cMyc-p53 as substrate measured after 40 mins by fluorescence assay relative to control
NCI-H1299 [17] = assay: Induction of apoptosis in human H1299 cells assessed as viable cells at 1 uM after 48 hrs by AnnexinV-FITC/PI staining-based flow cytometric analysis (reference value: 97.1%); format: functional; details: NCI-H1299, 48 h, read-out: Activity
[18] = biological target: CDK7/Cyclin H/MNAT1 (Homo sapiens) (UniProt P51946+P50613+P51948); assay: Inhibition of human full length recombinant CDK7/cyclinH/MAT1 at 1 uM using peptide as substrate incubated for 40 mins in presence of [gamma-33P]ATP at by radiometric assay relative to control; format: protein-complex assay
[19] = biological target: Cytoplasmic tyrosine-protein kinase BMX (Homo sapiens) (UniProt P51813); assay: Inhibition of full-length recombinant human BMX at 1 uM using poly(Glu, Tyr) 4:1 as substrate measured after 40 mins in presence of [gamma33P]ATP by scintillation counting method relative to control; method in brief: as §1
[20] = biological target: Serine/threonine-protein kinase 35 (Homo sapiens) (UniProt Q8TDR2); assay: Inhibition of full length recombinant human CLIK1 at 1 uM using RSRSRSRSRSRSRSR as substrate measured after 40 mins in presence of [gamma33P]ATP by scintillation counting method relative to control
[21] = biological target: Casein kinase I isoform delta (Homo sapiens) (UniProt P48730); assay: Inhibition of recombinant human CK1delta (1 to 294 residues) at 1 uM using KRRRALS(p)VASLPGL as substrate measured after 40 mins in presence of [gamma33P]ATP by scintillation counting method relative to control
[22] = biological target: Cyclin-dependent kinase 9 (Homo sapiens) (UniProt P50750); details: A549, 0.25 to 1 uM

Chain of Mitogen-activated protein kinase 1 (Homo sapiens) (P28482 whole entry): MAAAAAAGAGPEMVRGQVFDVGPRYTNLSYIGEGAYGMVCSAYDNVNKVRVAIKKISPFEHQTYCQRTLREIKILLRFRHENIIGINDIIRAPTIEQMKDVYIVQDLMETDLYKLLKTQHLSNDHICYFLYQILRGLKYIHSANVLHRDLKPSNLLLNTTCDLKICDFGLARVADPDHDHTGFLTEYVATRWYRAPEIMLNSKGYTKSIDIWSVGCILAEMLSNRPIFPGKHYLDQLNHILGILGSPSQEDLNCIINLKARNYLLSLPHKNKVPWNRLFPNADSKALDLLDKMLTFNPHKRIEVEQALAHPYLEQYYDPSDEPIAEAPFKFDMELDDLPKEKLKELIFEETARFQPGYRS
Chain of Ephrin type-A receptor 4 (Homo sapiens) (P54764 whole entry, the tested form may be a part): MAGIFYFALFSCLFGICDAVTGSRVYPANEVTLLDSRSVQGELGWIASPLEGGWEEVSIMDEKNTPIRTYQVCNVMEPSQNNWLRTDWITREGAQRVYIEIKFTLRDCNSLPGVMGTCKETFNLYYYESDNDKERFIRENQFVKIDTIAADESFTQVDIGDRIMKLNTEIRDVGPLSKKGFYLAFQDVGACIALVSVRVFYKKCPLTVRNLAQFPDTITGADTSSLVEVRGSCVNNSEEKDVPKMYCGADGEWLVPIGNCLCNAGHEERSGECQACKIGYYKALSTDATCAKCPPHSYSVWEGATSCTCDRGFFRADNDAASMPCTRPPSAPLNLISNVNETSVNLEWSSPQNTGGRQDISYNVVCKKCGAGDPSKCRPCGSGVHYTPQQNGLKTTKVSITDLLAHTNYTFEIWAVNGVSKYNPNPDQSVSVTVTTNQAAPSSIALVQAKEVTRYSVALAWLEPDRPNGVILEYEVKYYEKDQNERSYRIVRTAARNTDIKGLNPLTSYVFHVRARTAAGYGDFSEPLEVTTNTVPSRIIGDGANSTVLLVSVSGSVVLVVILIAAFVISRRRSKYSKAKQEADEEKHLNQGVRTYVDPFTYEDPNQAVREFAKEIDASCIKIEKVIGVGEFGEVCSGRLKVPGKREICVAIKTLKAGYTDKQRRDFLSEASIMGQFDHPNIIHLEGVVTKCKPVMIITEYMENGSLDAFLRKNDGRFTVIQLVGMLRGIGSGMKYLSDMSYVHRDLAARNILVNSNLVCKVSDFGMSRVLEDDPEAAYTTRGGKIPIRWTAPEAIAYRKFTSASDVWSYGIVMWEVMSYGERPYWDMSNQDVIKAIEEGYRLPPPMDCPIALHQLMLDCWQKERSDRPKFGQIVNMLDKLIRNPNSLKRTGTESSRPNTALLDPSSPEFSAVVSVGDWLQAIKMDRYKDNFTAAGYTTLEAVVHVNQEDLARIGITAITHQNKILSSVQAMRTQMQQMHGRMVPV
Chain of Mitogen-activated protein kinase kinase kinase kinase 1 (Homo sapiens) (Q92918 whole entry, looked up, the tested form may be a part): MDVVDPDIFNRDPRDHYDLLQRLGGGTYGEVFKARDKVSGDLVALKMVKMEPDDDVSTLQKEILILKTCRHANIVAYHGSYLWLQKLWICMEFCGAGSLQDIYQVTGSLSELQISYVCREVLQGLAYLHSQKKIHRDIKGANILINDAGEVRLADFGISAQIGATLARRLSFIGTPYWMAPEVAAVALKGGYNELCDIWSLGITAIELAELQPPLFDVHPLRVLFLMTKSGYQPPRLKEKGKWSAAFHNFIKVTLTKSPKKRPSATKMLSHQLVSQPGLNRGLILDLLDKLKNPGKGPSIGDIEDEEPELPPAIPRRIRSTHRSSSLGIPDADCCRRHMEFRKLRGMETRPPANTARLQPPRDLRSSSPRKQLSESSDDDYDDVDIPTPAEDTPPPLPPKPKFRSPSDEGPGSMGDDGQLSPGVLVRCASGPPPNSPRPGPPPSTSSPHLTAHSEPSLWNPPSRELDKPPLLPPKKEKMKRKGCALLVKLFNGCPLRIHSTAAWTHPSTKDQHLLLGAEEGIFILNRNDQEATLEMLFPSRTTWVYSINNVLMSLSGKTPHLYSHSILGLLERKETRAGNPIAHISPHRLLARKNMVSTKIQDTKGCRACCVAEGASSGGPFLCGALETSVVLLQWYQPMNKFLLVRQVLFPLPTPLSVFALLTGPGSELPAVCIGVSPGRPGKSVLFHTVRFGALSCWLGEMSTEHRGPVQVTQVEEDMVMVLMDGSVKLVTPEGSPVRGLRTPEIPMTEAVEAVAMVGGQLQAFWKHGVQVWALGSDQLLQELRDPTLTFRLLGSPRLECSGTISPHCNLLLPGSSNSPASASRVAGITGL
Chain of Cytoplasmic tyrosine-protein kinase BMX (Homo sapiens) (P51813 whole entry): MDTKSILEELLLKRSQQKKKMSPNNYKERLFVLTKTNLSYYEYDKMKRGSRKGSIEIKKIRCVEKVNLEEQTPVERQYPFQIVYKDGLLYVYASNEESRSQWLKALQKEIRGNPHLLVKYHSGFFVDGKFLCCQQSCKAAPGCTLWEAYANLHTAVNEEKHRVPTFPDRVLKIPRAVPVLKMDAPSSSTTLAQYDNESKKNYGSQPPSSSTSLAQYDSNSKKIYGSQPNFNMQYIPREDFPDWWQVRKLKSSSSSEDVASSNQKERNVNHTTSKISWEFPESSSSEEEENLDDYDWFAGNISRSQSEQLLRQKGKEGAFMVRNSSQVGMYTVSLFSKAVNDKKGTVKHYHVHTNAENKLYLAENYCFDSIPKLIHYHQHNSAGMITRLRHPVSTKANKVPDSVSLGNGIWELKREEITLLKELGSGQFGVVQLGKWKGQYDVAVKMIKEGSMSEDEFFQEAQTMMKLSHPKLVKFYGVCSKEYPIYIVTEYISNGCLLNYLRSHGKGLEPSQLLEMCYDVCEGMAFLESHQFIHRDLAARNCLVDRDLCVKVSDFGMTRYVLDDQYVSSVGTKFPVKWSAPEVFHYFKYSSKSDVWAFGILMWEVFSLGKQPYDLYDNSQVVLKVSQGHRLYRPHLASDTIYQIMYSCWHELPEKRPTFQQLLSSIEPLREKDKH
Chain of Serine/threonine-protein kinase 35 (Homo sapiens) (Q8TDR2 whole entry, the tested form may be a part, canonical isoform): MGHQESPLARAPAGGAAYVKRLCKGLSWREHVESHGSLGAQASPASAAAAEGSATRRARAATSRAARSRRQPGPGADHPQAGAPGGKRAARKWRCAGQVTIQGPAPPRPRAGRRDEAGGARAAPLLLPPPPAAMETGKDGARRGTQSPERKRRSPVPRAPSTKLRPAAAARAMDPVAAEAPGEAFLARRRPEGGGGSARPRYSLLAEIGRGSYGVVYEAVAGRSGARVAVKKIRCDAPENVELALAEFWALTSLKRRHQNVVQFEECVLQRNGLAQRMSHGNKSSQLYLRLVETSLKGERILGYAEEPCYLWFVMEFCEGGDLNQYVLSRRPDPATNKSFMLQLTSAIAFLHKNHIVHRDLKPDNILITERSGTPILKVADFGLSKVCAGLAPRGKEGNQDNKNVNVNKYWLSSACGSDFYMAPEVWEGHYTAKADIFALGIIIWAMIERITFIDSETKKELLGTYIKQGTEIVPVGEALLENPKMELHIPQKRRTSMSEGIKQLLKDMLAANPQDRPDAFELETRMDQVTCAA
Chain of Casein kinase I isoform delta (Homo sapiens) (P48730 whole entry, looked up, the tested form may be a part, canonical isoform): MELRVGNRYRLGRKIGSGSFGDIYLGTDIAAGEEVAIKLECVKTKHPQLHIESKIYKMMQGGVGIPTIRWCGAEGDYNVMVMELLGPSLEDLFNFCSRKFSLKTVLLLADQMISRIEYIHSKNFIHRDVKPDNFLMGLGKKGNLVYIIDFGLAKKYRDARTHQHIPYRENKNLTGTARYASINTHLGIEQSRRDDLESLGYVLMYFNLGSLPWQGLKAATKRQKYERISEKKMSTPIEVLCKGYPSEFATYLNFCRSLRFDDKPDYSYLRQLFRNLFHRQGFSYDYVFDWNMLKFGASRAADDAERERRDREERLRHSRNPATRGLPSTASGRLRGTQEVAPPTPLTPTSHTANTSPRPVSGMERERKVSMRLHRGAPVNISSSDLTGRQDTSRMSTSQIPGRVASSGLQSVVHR
Chain of Serine/threonine-protein kinase Sgk3 (Homo sapiens) (Q96BR1 whole entry): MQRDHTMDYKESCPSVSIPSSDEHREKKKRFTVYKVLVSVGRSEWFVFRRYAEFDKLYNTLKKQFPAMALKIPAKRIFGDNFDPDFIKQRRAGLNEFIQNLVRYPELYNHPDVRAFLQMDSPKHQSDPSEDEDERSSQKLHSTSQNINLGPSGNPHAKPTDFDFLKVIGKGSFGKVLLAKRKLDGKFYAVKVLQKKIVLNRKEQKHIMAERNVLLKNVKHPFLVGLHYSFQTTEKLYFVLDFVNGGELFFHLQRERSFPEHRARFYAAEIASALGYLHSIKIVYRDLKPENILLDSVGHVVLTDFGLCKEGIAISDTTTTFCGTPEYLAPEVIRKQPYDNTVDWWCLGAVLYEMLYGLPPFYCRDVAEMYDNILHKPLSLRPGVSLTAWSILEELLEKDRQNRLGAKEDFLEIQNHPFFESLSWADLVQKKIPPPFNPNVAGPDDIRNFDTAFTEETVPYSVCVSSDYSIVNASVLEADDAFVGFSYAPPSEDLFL
Chain of Serine/threonine-protein kinase PAK 1 (Homo sapiens) (Q13153 whole entry): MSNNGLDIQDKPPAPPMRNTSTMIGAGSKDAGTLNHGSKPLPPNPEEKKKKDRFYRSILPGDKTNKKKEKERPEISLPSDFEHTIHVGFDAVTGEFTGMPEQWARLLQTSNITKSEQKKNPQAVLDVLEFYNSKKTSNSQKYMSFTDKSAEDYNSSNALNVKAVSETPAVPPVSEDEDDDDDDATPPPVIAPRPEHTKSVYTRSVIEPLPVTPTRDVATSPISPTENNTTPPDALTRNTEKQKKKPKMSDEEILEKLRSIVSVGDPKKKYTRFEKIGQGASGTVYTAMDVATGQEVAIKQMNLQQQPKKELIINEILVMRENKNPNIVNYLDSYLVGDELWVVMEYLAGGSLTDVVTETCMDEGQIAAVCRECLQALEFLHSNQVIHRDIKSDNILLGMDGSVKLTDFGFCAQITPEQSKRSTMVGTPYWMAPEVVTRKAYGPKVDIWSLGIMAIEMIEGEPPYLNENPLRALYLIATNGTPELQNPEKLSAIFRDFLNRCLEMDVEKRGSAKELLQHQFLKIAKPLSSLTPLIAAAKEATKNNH

## CN(C)C(=O)c1cc2cnc(Nc3ccc(NC(=O)CCCCCCCN=C=S)cc3)nc2n1C1CCCC1
[1]
  inhibition: 73%
[2]
  inhibition: 85%
[3]
  inhibition: 1%
NCI-H1299 [4]
  Activity: Active
[5]
  inhibition: 37%
[6]
  inhibition: 98%
[7]
  inhibition: 48%
[8]
  inhibition: 7%
[9]
  inhibition: -5%
[10]
  inhibition: 4%
[11]
  inhibition: 79%
Homo sapiens [12]
  inhibition: 3%
Homo sapiens [13]
  inhibition: 95%
NCI-H1299 [14]
  inhibition in vivo at 40 mg/kg: 89.7%
[15]
  half-life at 2 µM: 23.1 min
Homo sapiens [16]
  inhibition: -4%
NCI-H1299 [17]
  viability at 1 µM: 89.6%
[18]
  inhibition: 55%
[19]
  inhibition: 90%
[20]
  inhibition: 14%
[21]
  inhibition: -2%
[22]
  inhibition: Active
